From PubChem
An excerpt weighted towards active compounds, which were near 1.5% of everything screened.
proCasp3 act – activates human procaspase-3. 0.11% of 330,000 active. recombinant procaspase-3 D3A, Ac-DEVD-pNA absorbance 405 nm. P42574. activation, % at 8.5 µM;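 active means activation above the mean of all tested compounds plus 3 SD, cut at about 21% in these data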;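 further: 0% = DMSO alone and 100% = DMSO wells spiked with extra 5 µM PC-3 D3A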
Target sequence (P42574 whole entry D9A/D28A/D175A): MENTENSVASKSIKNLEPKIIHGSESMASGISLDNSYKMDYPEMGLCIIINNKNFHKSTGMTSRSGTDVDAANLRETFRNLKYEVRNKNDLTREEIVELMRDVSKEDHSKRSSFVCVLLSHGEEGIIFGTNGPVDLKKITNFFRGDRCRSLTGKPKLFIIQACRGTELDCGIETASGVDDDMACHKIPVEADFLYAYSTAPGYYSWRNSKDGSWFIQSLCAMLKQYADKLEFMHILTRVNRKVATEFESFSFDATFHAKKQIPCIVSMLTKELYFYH
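Test system: Procaspase-3 D3A mutant, all three cleavage aspartates alanine | Dosing: Single dose, 8.5 µM nominal compound, 0.8% DMSO | Schedule: 1 h preincubation, 2 h reaction | Technique: 405 nm absorbance of p-nitroaniline, reads at 0 and 120 min | Repeats: One well per compound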
bovine MsrA act – activates bovine MsrA enzyme | 0.3% of 360,000 active | activation, % at 10.6 µM | AID 602163 | purified bovine MsrA, absorbance read-out; in the data active means activation above about 7.5%;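 further: 0% = vehicle and 100% = reference activator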
TbMetRS inhib – Trypanosoma brucei MetRS inhibition. 0.4% of 360,000 active. AID 624268. inhibition, % at 11.9 µM. purified T. brucei MetRS, ATP depletion, Kinase-Glo luminescence;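 active means inhibition above a per-plate cutoff of the control wells' mean inhibition plus 3 SD, cut at about 5.5% in these data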;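 further: 0% = DMSO wells median and 100% = median of wells with control inhibitor compound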
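Assay system: T. brucei methionyl-tRNA synthetase, purified | Medium: HEPES buffer with MgCl2, KCl, DTT, spermine, BSA, pyrophosphatase | Compound: 11.9 µM single point | Incubation: 15 min enzyme-compound preincubation, 2 h reaction, 10 min detection, 25 °C | Measured by: Kinase-Glo luciferase luminescence reporting remaining unconsumed ATP | Measure: % inhibition normalized to control-well medians | Replication: Singlicate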
proCasp7 act – counter-screen: procaspase-7 (human) activation; P55210; recombinant procaspase-7, Ac-DEVD-pNA absorbance 405 nm; D23A/D198A/D206A triple mutant, cannot self-cleave; scale: DMSO 0, 5 µM enzyme 100; activation, % at 8.5 µM; 0.093% of 330,000 active;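 active means percent activation above the screen-wide mean plus 3 SD, cut at about 25% in these data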
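signal = Epi-absorbance of released pNA at 405 nm, two timepoints | assay system = Uncleavable procaspase-7 mutant enzyme | reagent = Ac-DEVD-pNA substrate, 400 µM as added | times = 1 h enzyme–compound preincubation and 2 h substrate reaction, both 25 °C | benchmarks = low DMSO alone, high DMSO plus 5 µM PC-7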
MsrA inh – inhibits bovine methionine sulfoxide reductase A | purified bovine MsrA, absorbance read-out | inhibition, % at 15.5 µM | 0.75% of 360,000 active | AID 651718; in the data active means inhibition above about 4.5%;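 further: 0% = vehicle wells with enzyme and 100% = reference inhibitor wells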
Tb MetRS conf – Trypanosoma brucei MetRS inhibition confirmed | shares compounds with TbMetRS inhib | T. brucei MetRS enzyme, luminescence (ATP depletion) | inhibition, % at 11.9 µM | 93% of 1,400 active | AID 624412; in the data active means inhibition above about 7%
Jurkat cytotox – Jurkat T cell cytotoxicity for MetRS hits; Jurkat cells viability, ATP luminescence; shares compounds with TbMetRS inhib; inhibition, % at 8.3 µM; 12% of 1,400 active; in the data active means inhibition above about 15%;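 further: 0% = vehicle and 100% = reference inhibitor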
TbMetRS FP orth – inhibits T. brucei methionyl tRNA synthetase in orthogonal FP test; shares compounds with TbMetRS inhib; purified T. brucei MetRS, fluorescence polarization; inhibition, % at 11.9 µM; 44% of 1,400 active; in the data active means inhibition above about 17%;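 further: 0% = vehicle wells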
* = called active by the depositor.

`COc1ccccc1/C=C/C(=O)OCC(=O)c1c[nH]c2ccccc12` gave proCasp3 act 4, bovine MsrA act 0, TbMetRS inhib 0, proCasp7 act 4 and MsrA inh 0.
For Cn1cc(CC(=O)Nc2ccc(Nc3cccnc3)cc2)c2ccccc21 the results were MsrA inh 1.
COc1ccccc1C(=O)NCCc1nc2ccccc2[nH]1 was read as proCasp3 act -2, bovine MsrA act 1, TbMetRS inhib 1, proCasp7 act 0 and MsrA inh 0.
For Cc1[nH]c2ccc(C(=O)N3CCN(c4cccc(Cl)c4)CC3)cc2c1C the results were proCasp3 act 2, bovine MsrA act -1, TbMetRS inhib 0, proCasp7 act -6 and MsrA inh -1.
For Cc1cc(Cl)ccc1OCC(=O)NCC(=O)N/N=C/c1ccco1 the results were proCasp3 act 0, bovine MsrA act -3, TbMetRS inhib 6.8*, proCasp7 act -4, MsrA inh 0, Tb MetRS conf 71*, Jurkat cytotox 7 and TbMetRS FP orth 20*.
`COc1ccc(C2=NS(=O)(=O)N(C)C(C(=O)N3C(C)CCCC3C)=C2)cc1` (centres undefined) gave proCasp3 act 1, bovine MsrA act -4, TbMetRS inhib -1, proCasp7 act 11 and MsrA inh 4.
CCCCc1c(-c2ccccc2OC)ncn1CCc1cccc(OC)c1 was read as bovine MsrA act -7, TbMetRS inhib 9.9*, MsrA inh 1, Tb MetRS conf 23*, Jurkat cytotox 36* and TbMetRS FP orth 1.
Screening O=S(=O)(c1cccs1)N1CCCc2nc(-c3ccccc3)ccc21 returned MsrA inh 1.
Screening CCn1c(C)cc2c(c1=O)C(c1ccc3c(c1)OCO3)C(C#N)=C(N)O2 (centres undefined) returned proCasp3 act 3, bovine MsrA act -8, TbMetRS inhib 23*, proCasp7 act 8, MsrA inh -1, Tb MetRS conf 2, Jurkat cytotox 4 and TbMetRS FP orth 3.
C#Cc1ccc([C@@H]2C=C(C(=O)NCc3nc4ccccc4[nH]3)O[C@H](OCC)[C@H]2CCCO)cc1 was read as proCasp3 act 3, bovine MsrA act -1, TbMetRS inhib 28*, proCasp7 act -12, MsrA inh 0, Tb MetRS conf 51*, Jurkat cytotox 6 and TbMetRS FP orth 33*.
Brc1cnc2nc(SCc3nc4ccccc4[nH]3)[nH]c2c1 was read as proCasp3 act -14, bovine MsrA act -2, TbMetRS inhib 57*, proCasp7 act 5, MsrA inh 1, Tb MetRS conf 85*, Jurkat cytotox -2 and TbMetRS FP orth 65*.
For C(=N\Nc1nc2ccccc2[nH]1)/c1c[nH]c2ccccc12 the results were proCasp3 act 9, bovine MsrA act -4, TbMetRS inhib 12*, proCasp7 act -2, MsrA inh 0, Tb MetRS conf 26*, Jurkat cytotox 13 and TbMetRS FP orth 47*.
Nc1ccc2nc(CCCCc3nc4ccccc4[nH]3)[nH]c2c1 was read as bovine MsrA act -1, TbMetRS inhib 9.3*, MsrA inh 0, Tb MetRS conf 14*, Jurkat cytotox 3 and TbMetRS FP orth 5.
For CN(C)c1ccc(C(=O)NCC2CCN(C(=O)C(=O)c3cccs3)CC2)cc1 the results were MsrA inh 1.
